Laboratory results: ChEMBL document CHEMBL1765083, “Design, synthesis, and biological evaluation of thiazoles targeting flavivirus envelope proteins” (J Med Chem, 2011)
pEC50: −log10 of the molar value.

Tests used:
[1] = tested on: Yellow fever virus; assay: Antiviral activity against Yellow fever virus 17D expressing IRES-luciferase gene infected in BHK cells assessed as inhibition of viral production after 36 hrs by luciferase reporter assay relative to control; format: functional
Procedure, shortened: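 Controls: uninfected, infected, and DMSO-treated infected cells. After ~36 h at 37 °C, 5% CO2, cells lysed and firefly luciferase luminescence read. IC50 from nonlinear regression versus DMSO-treated infected cells.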

[2] = Therapeutic index, ratio of GI50 for BHK15 cells to EC50 for Yellow fever virus 17D; format: cell-based; conditions: hamster, read-out: TI
[3] = Growth inhibition of BHK15 cells after 36 hrs by XTT assay; format: cell-based, Mesocricetus auratus; conditions: hamster
Procedure, shortened: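 Uninfected confluent BHK-15 cells (MEM, 10% FBS) overlaid with serial compound dilutions from DMSO stocks, ~36 h at 37 °C, 5% CO2. Medium replaced, XTT substrate added, 2 h at 37 °C, then OD450 read. GI50 calculated relative to cells given 1% DMSO.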

[4] = Half life in rat plasma; format: ADME
Procedure, shortened: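 Reconstituted lyophilized rat plasma warmed 15 min at 37 °C, diluted with 0.01 M saline to 80% plasma, then warmed 5 min more. Compound in DMSO added; mixture kept at 37 °C. Timed aliquots quenched in methanol and centrifuged; supernatants analysed by C18 HPLC (85:15 methanol/water, room temperature). Half-life from regression of concentration versus time.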

[5] = tested on: Yellow fever virus; assay: Antiviral activity against Yellow fever virus 17D expressing IRES-luciferase gene infected in BHK cells assessed as inhibition of viral production at 50 uM after 36 hrs by luciferase reporter assay; format: functional, cell-based

| Structure (SMILES) | inhibition (INH) [1] | selectivity ratio [2] | GI50 at 36 h [3] | half-life [4] | pEC50 [5] |
| --- | --- | --- | --- | --- | --- |
| CSC(=O)c1sc(-c2ccc(Cl)cc2)nc1C(Br)Br | 99.6% | 256 | 369 µM | 24.7 h | 5.85 |
| CN(C)C(=O)c1sc(-c2ccc(Cl)cc2)nc1C=O | 5.5% | – | – | – | – |
| CONC(=O)c1sc(-c2ccc(Cl)cc2)nc1C(Br)Br | 93.6% | – | 81.4 µM | – | 5.77 |
| COC(=O)c1nc(-c2ccc(Cl)cc2)sc1-c1nc(C)no1 | 1.5% | – | – | – | – |
| CCOC(=O)c1sc(-c2ccc(Cl)cc2)nc1-c1ccco1 | 50.3% | – | 465 µM | – | 3.51 |
| C=CCNC(=O)c1sc(-c2ccc(Cl)cc2)nc1C(Br)Br | 99.9% | – | 40.8 µM | – | 5.80 |
| COC(=O)c1sc(-c2ccc(Cl)cc2)nc1C#N | 7.8% | – | – | – | – |
| COC(=O)c1sc(-c2ccc(Cl)cc2)nc1C(Cl)Cl | 99.9% | – | 34.1 µM | – | 4.28 |
| CNC(=O)c1sc(-c2ccc(Cl)cc2)nc1C(Br)Br | 99.7% | – | 74.6 µM | – | 5.74 |
| O=C(N[C@@H]1OC(CO)C(O)[C@H](O)[C@H]1O)c1sc(-c2ccc(Cl)cc2)nc1C(Br)Br (single isomer, unassigned) | 43.4% | – | – | – | – |
| NC(=O)c1sc(-c2ccc(Cl)cc2)nc1C(Br)Br | 99.8% | – | 99.7 µM | – | 5.77 |
| COCc1nc(-c2ccc(Cl)cc2)sc1C(=O)N(C)C | 11.3% | – | – | – | – |
| COC(=O)c1nc(-c2ccc(Cl)cc2)sc1C(=O)OC | 30.1% | – | – | – | – |
| CNC(=O)c1sc(-c2ccc(Cl)cc2)nc1C=O | 37.5% | – | – | – | – |
| CCN(CC)C(=O)c1sc(-c2ccc(Cl)cc2)nc1C(Br)Br | 99.8% | – | 63.5 µM | – | 4.86 |
| C#CCNC(=O)c1sc(-c2ccc(Cl)cc2)nc1C(Br)Br | 99.7% | – | 23.9 µM | – | 5.77 |
| COC(=O)c1sc(-c2ccc(Cl)cc2)nc1C(Br)Br | 99.6% | 79 | 222 µM | 1.42 h | 5.55 |
| O=C(NCCO)c1sc(-c2ccc(Cl)cc2)nc1C(Br)Br | 99.8% | – | 40.8 µM | – | 5.54 |

| Structure (SMILES) | inhibition (INH) [1] | selectivity ratio [2] | GI50 at 36 h [3] | half-life [4] | pEC50 [5] |
| --- | --- | --- | --- | --- | --- |
| CN(C)/C=C/C(=O)c1sc(-c2ccc(Cl)cc2)nc1C(Br)Br | 99.8% | – | 38.2 µM | – | 4.94 |
| COC(=O)c1sc(-c2ccc(Cl)cc2)nc1C(C)C | 14.7% | – | 49.6 µM | – | 4.23 |
| COC(=O)c1sc(-c2ccc(Cl)cc2)nc1C(C)(C)C | 20.9% | – | – | – | – |
| COC(=O)c1sc(-c2ccc(Cl)cc2)nc1CS(C)(=O)=O | -74.7% | – | – | – | – |
| Cc1noc(-c2sc(-c3ccc(Cl)cc3)nc2C=O)n1 | 99.6% | – | 163 µM | – | 4.58 |
| CCOC(=O)c1sc(-c2ccc(Cl)cc2)nc1C(Br)Br | 98.1% | – | 94.6 µM | – | 5.06 |
| CN(C)C(=O)c1sc(-c2ccc(Cl)cc2)nc1C(Br)Br | 93.2% | – | 163 µM | – | 4.70 |
| CC(C)OC(=O)c1sc(-c2ccc(Cl)cc2)nc1C(Br)Br | 84.4% | – | 372 µM | – | 4.70 |
| CCNC(=O)c1sc(-c2ccc(Cl)cc2)nc1C(Br)Br | 99.9% | – | 33.3 µM | – | 5.57 |
| CNC(=O)c1sc(-c2ccc(Cl)cc2)nc1COC | 99.7% | – | 50.8 µM | – | 5.54 |
| CC(=O)c1sc(-c2ccc(Cl)cc2)nc1C(Br)Br | 99.9% | – | 83.5 µM | – | 5.89 |
| COC(=O)c1sc(-c2ccc(Cl)cc2)nc1C=O | 99.9% | – | 36.4 µM | – | 4.37 |
| COC(=O)c1sc(-c2ccc(Cl)cc2)nc1CBr | 99.9% | – | 74.6 µM | – | 5.80 |
| CCc1nc(-c2ccc(Cl)cc2)sc1C(=O)OC | -56.7% | – | – | – | – |
| COC(=O)c1nc(-c2ccc(Cl)cc2)sc1C(=O)N(C)C | 74% | – | 99.7 µM | – | 4.29 |
| O=C(NC[C@@H](O)CO)c1sc(-c2ccc(Cl)cc2)nc1C(Br)Br | 99.9% | – | 158 µM | – | 5.96 |
| COCc1nc(-c2ccc(Cl)cc2)sc1C(=O)OC | 38.1% | – | 388 µM | – | 3.80 |
| CCSC(=O)c1sc(-c2ccc(Cl)cc2)nc1C(Br)Br | 99.7% | – | 81.4 µM | – | 5.80 |
